Test [1] deals with Vero. The experiment in a line: Cytotoxicity against Vero cells after 3 days by Alamar Blue assay. The format is cell-based. To be noted: Chlorocebus sabaeus, 72 h. In short, it runs like this:
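Vero (African green monkey kidney epithelial) cells were grown without CO₂ in L15 with antibiotics and heat-inactivated calf serum. Cells in medium with 2X Alamar Blue were added at 1.3×10^4 cells/well to 2-fold serial drug dilutions. Plates were incubated 3 days at 37 °C, and IC50 was calculated per the manufacturer's directions.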
(In general: The colour change of resazurin is a common sign of viable cells or microbes.)

Test [2] deals with Mycobacterium tuberculosis. The experiment in a line: […]. The format is functional. In short, it runs like this: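 Strains were grown at 37 °C in 7H9 Middlebrook broth with 10% OADC, 0.05% Tween and 0.2% glycerol. Compounds were dissolved in DMSO and serially diluted 2-fold, then bacteria were added. Plates were incubated 6 days at 37 °C, then 24 h more with Alamar Blue. MIC was the lowest concentration (μg/mL) that prevented the colour change. Run in triplicate.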

Values after ≈ are worked out from the molar mass of the structure shown.

By IC50 is commonly meant the concentration that inhibits the measured activity by half. Low values mean greater potency in that assay, high ones weaker potency in that assay. The term MIC denotes the lowest concentration that inhibits growth of the organism. Read a low MIC as greater potency. With `CN(C)c1cc2[nH]c(C3CCCCC3)nc2cc1NC(=O)c1ccc(C(C)(C)C)cc1`, the IC50 in test [1] was more than 100 µg/mL. Inhibition of growth in test [2] (H37Rv, 144 h) (MIC) required 1.56 µg/mL (≈ 3.73 µM).
In turn, `CCOCCOC(=O)Nc1cc2nc(C3CCCCC3)[nH]c2cc1N(C)C` registered an IC50 in test [1] of more than 100 µg/mL. This molecule also had an MIC in test [2] (H37Rv, 144 h) of 0.31 µg/mL (≈ 0.828 µM).
For `CN(C)c1cc2[nH]c(C3CCCCC3)nc2cc1NC(=O)c1ccc(F)cc1F`, in that order: more than 100 µg/mL and 0.31 µg/mL (≈ 0.778 µM).
Consider `CCCN(CCC)c1cc2[nH]c(C3CCCCC3)nc2cc1NC(=O)c1ccccc1`, for which, in test [1], the IC50 was more than 100 µg/mL. In test [2] (H37Rv, 144 h), this molecule showed an MIC of more than 100 µg/mL.
In test [1], `CCCCOC(=O)Nc1cc2nc(C3CCCCC3)[nH]c2cc1N(CC)CCN(C)C` came in with an IC50 of more than 100 µg/mL. Also, the MIC in test [2] (H37Rv, 144 h) stood at 100 µg/mL (≈ 233 µM).
In the case of `CCCc1ccc(C(=O)Nc2cc3nc(C4CCCCC4)[nH]c3cc2N(C)C)cc1`, the IC50 in test [1] was more than 100 µg/mL. Besides, the lowest concentration to inhibit growth in test [2] (H37Rv, 144 h) (MIC) was 0.63 µg/mL (≈ 1.56 µM).
For `CN(C)c1cc2[nH]c(C3CCCCC3)nc2cc1NC(=O)c1ccc(OC(F)F)cc1`, in that order: more than 100 µg/mL and 0.31 µg/mL (≈ 0.723 µM).
In test [2] (H37Rv, 144 h), `CCN(CC)c1cc2[nH]c(C3CCCCC3)nc2cc1NC(=O)c1ccc(OC)cc1` returned an MIC of 1.56 µg/mL (≈ 3.71 µM).
As for `CN(C)c1cc2[nH]c(C3CCCCC3)nc2cc1NC(=O)c1ccco1`, the IC50 in test [1] was more than 100 µg/mL. Besides, the MIC in test [2] (H37Rv, 144 h) was determined as 6.25 µg/mL (≈ 17.7 µM).
Taken in the same sequence, the figures for `COc1ccc(CC(=O)Nc2cc3nc(C4CCCCC4)[nH]c3cc2N(C)C)cc1` were more than 100 µg/mL and more than 100 µg/mL.
`CCc1ccc(C(=O)Nc2cc3nc(C4CCCCC4)[nH]c3cc2N(CC)CC)cc1`: the IC50 in test [1] is more than 100 µg/mL. The same molecule had an MIC in test [2] (H37Rv, 144 h) of 1.56 µg/mL (≈ 3.73 µM).
For `C=Cc1cccc(C(=O)Nc2cc3nc(C4CCCCC4)[nH]c3cc2N(CC)CC)c1`, in that order: more than 100 µg/mL and 25 µg/mL (≈ 60 µM).
`O=C(Nc1cc2nc(C3CCCCC3)[nH]c2cc1N1CCCC1)OCc1ccccc1` yielded an MIC in test [2] (H37Rv, 144 h) of 3.13 µg/mL (≈ 7.48 µM).
Take `CCCCCC(=O)Nc1cc2nc(C3CCCCC3)[nH]c2cc1N(C)C`: the IC50 in test [1] was more than 100 µg/mL. Further, in test [2] (H37Rv, 144 h), the MIC amounted to 1.25 µg/mL (≈ 3.51 µM).
For `CCCOCC(=O)Nc1cc2nc(C3CCCCC3)[nH]c2cc1N1CCCC1`, in that order: more than 100 µg/mL and 12.5 µg/mL (≈ 32.5 µM).
Turning to `NNC(=O)c1ccncc1` [ISONIAZID], the MIC came to 0.013 µg/mL (≈ 0.0948 µM) in test [2] (H37Rv, 144 h) and 0.01 µg/mL (≈ 0.0729 µM) in test [2] (W210, 144 h).
`CN(C)c1cc2[nH]c(C3CCCCC3)nc2cc1NC(=O)c1cccs1` gave a concentration for half-maximal inhibition (IC50) in test [1] of more than 100 µg/mL. This molecule also yielded an MIC in test [2] (H37Rv, 144 h) of 5 µg/mL (≈ 13.6 µM).
`CCCCOC(=O)Nc1cc2nc(C3CCCCC3)[nH]c2cc1N1CCCC1` returned an MIC in test [2] (H37Rv, 144 h) of 0.39 µg/mL (≈ 1.01 µM).
Consider `CCN(CC)c1cc2[nH]c(C3CCCCC3)nc2cc1NC(=O)OCC(F)(F)F`, for which, in test [1], the concentration for half-maximal inhibition (IC50) was more than 100 µg/mL. The molecule also yielded an MIC in test [2] (H37Rv, 144 h) of 1.56 µg/mL (≈ 3.78 µM).
Regarding `CCCc1ccc(C(=O)Nc2cc3nc(C4CCCCC4)[nH]c3cc2N(CC)CC)cc1`, the MIC in test [2] (H37Rv, 144 h) was more than 100 µg/mL.
In test [1], `CN(C)c1cc2[nH]c(C3CCCCC3)nc2cc1NC(=O)c1ccc(Br)cc1` showed a half-maximal inhibitory concentration (IC50) of more than 100 µg/mL. In test [2] (H37Rv, 144 h), it took 0.31 µg/mL (≈ 0.702 µM) to inhibit growth (MIC).
On to `CCCOCC(=O)Nc1cc2nc(C3CCCCC3)[nH]c2cc1N(CC)CC`, for which the IC50 in test [1] is more than 100 µg/mL. The molecule further yielded an MIC in test [2] (H37Rv, 144 h) of 25 µg/mL (≈ 64.7 µM).
For `O=C(Nc1cc2nc(C3CCCCC3)[nH]c2cc1N1CCCC1)OCC(F)(F)F`, in that order: more than 100 µg/mL and 0.31 µg/mL (≈ 0.755 µM).
For `CN(C)c1cc2[nH]c(C3CCCCC3)nc2cc1NC(=O)c1ccccc1`, in that order: more than 100 µg/mL and 1.56 µg/mL (≈ 4.3 µM).
`O=C(NCc1ccccc1)Nc1cc2nc(C3CCCCC3)[nH]c2cc1N1CCCC1` registered an IC50 in test [1] of more than 100 µg/mL. In test [2] (H37Rv, 144 h), this molecule gave an MIC of 25 µg/mL (≈ 59.9 µM).
Consider `CCN(CC)c1cc2[nH]c(C3CCCCC3)nc2cc1NC(=O)c1ccc(C)cc1`, for which the IC50 in test [1] was more than 100 µg/mL. In test [2] (H37Rv, 144 h), this molecule yielded an MIC of 12.5 µg/mL (≈ 30.9 µM).
`CCCCCC(=O)Nc1cc2nc(C3CCCCC3)[nH]c2cc1N1CCCC1` gave an IC50 in test [1] of more than 100 µg/mL. This molecule also gave an MIC in test [2] (H37Rv, 144 h) of 6.25 µg/mL (≈ 16.3 µM).
Taken in the same sequence, the figures for `CCN(CC)c1cc2[nH]c(C3CCCCC3)nc2cc1NC(=O)NCc1ccccc1` were more than 100 µg/mL and more than 100 µg/mL.
In test [1], `CCCCOC(=O)Nc1cc2nc(C3CCCCC3)[nH]c2cc1N(C)CCN(C)C` showed an IC50 of more than 100 µg/mL. In addition, the MIC in test [2] (H37Rv, 144 h) was more than 100 µg/mL.
`CN(C)c1cc2[nH]c(C3CCCCC3)nc2cc1NC(=O)c1ccc(F)cc1` came in with a half-inhibitory concentration (IC50) in test [1] of more than 100 µg/mL. The molecule also came in with an MIC in test [2] (H37Rv, 144 h) of 0.63 µg/mL (≈ 1.66 µM).
Regarding `CN(C)c1cc2[nH]c(C3CCCCC3)nc2cc1NC(=O)c1cccc(Br)c1`, in test [1], the IC50 was more than 100 µg/mL. This molecule also had an MIC in test [2] (H37Rv, 144 h) of 3.13 µg/mL (≈ 7.09 µM).
In turn, `CCN(CC)c1cc2[nH]c(C3CCCCC3)nc2cc1NC(=O)OCCOCCOC` returned an IC50 in test [1] of more than 100 µg/mL. Also, the MIC in test [2] (H37Rv, 144 h) came out at 12.5 µg/mL (≈ 28.9 µM).

For the origin of these results see ChEMBL document CHEMBL3124890, “SAR studies on trisubstituted benzimidazoles as inhibitors of Mtb FtsZ for the development of novel antitubercular agents” (J Med Chem, 2013).
